Assay results published in ChEMBL document CHEMBL3124849, “Total synthesis of burkholdacs A and B and 5,6,20-tri-epi-burkholdac A: HDAC inhibition and antiproliferative activity” (Eur J Med Chem, 2014).
One block for each molecule: values may come before it.

Assays:
SF-295 = assay: Cytotoxicity against human SF295 cells by SRB assay; type: functional
Outline: (§1)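 Tested at the Japanese Foundation for Cancer Research panel of 39 human cancer cell lines. Five concentrations per compound, spanning 10^-10 to 10^-6 M or 10^-8 to 10^-4 M. Growth measured by sulforhodamine B colorimetry. GI50 is the concentration giving 50% growth inhibition relative to control.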

HT-29 = assay: Cytotoxicity against human HT-29 cells by SRB assay; type: functional; outline: as §1
MDA-MB-231 = assay: Cytotoxicity against human MDA-MB-231 cells by SRB assay; type: functional; outline: as §1
SNB-75 = assay: Cytotoxicity against human SNB75 cells by SRB assay; type: functional; outline: as §1
SF-539 = assay: Cytotoxicity against human SF539 cells by SRB assay; type: functional; outline: as §1
LOX IMVI = assay: Cytotoxicity against human LOXIMVI cells by SRB assay; type: functional; outline: as §1
HCC 2998 = assay: Cytotoxicity against human HCC2998 cells by SRB assay; type: functional; outline: as §1
St-4 = assay: Cytotoxicity against human St-4 cells by SRB assay; type: functional; outline: as §1
[1] = Cytotoxicity against human DMS114 cells by SRB assay; type: functional; conditions: DMS-114; outline: as §1
NCI-H460 = assay: Cytotoxicity against human NCI-H460 cells by SRB assay; type: functional; outline: as §1
[2] = Cytotoxicity against human MKN45 cells by SRB assay; type: functional; conditions: MKN-45; outline: as §1
U-251 = assay: Cytotoxicity against human U251 cells by SRB assay; type: functional; outline: as §1
[3] = Cytotoxicity against human BSY1 cells by SRB assay; type: functional; conditions: BSY-1; outline: as §1
NCI-H522 = assay: Cytotoxicity against human NCI-H522 cells by SRB assay; type: functional; outline: as §1
[4] = Cytotoxicity against human HBC5 cells by SRB assay; type: functional; outline: as §1
SF-268 = assay: Cytotoxicity against human SF268 cells by SRB assay; type: functional; outline: as §1
SK-OV-3 = assay: Cytotoxicity against human SKOV3 cells by SRB assay; type: functional; outline: as §1
MCF7 = assay: Cytotoxicity against human MCF7 cells by SRB assay; type: functional; outline: as §1
DU-145 = assay: Cytotoxicity against human DU145 cells by SRB assay; type: functional; outline: as §1
A549 = assay: Cytotoxicity against human A549 cells by SRB assay; type: functional; outline: as §1
HCT-116 = assay: Cytotoxicity against human HCT116 cells by SRB assay; type: functional; outline: as §1
[5] = Cytotoxicity against human MKN74 cells by SRB assay; type: functional; conditions: MKN-74; outline: as §1
PC-3 = assay: Cytotoxicity against human PC3 cells by SRB assay; type: functional; outline: as §1
OVCAR-3 = assay: Cytotoxicity against human OVCAR3 cells by SRB assay; type: functional; outline: as §1
Histone deacetylase 1 = Histone deacetylase 1 (Homo sapiens, UniProt Q13547); assay: Inhibition of human HDAC1 expressed in human 293T cells using Ac-KGLGK(Ac)-MCA as substrate after 30 mins by fluorescence assay
[6] = Cytotoxicity against human HBC4 cells by SRB assay; type: functional; outline: as §1
NCI-H23 = assay: Cytotoxicity against human NCI-H23 cells by SRB assay; type: functional; outline: as §1
KM12 = assay: Cytotoxicity against human KM12 cells by SRB assay; type: functional; outline: as §1
[7] = Cytotoxicity against human RXF631L cells by SRB assay; type: functional; conditions: RXF 631; outline: as §1
NCI-H226 = assay: Cytotoxicity against human NCI-H226 cells by SRB assay; type: functional; outline: as §1
[8] = Cytotoxicity against human DMS273 cells by SRB assay; type: functional; conditions: DMS-273; outline: as §1
OVCAR-8 = assay: Cytotoxicity against human OVCAR8 cells by SRB assay; type: functional; outline: as §1
[9] = Cytotoxicity against human OVCAR4 cells by SRB assay; type: functional; conditions: OVCAR-4; outline: as §1
[10] = target: T1, Protein deacetylase HDAC6 (Mus musculus, UniProt Q9Z2V5); assay: Inhibition of mouse HDAC6 expressed in human 293T cells using Ac-KGLGK(Ac)-MCA as substrate after 30 mins by fluorescence assay; type: cell-based
T1 sequence (Q9Z2V5 whole entry): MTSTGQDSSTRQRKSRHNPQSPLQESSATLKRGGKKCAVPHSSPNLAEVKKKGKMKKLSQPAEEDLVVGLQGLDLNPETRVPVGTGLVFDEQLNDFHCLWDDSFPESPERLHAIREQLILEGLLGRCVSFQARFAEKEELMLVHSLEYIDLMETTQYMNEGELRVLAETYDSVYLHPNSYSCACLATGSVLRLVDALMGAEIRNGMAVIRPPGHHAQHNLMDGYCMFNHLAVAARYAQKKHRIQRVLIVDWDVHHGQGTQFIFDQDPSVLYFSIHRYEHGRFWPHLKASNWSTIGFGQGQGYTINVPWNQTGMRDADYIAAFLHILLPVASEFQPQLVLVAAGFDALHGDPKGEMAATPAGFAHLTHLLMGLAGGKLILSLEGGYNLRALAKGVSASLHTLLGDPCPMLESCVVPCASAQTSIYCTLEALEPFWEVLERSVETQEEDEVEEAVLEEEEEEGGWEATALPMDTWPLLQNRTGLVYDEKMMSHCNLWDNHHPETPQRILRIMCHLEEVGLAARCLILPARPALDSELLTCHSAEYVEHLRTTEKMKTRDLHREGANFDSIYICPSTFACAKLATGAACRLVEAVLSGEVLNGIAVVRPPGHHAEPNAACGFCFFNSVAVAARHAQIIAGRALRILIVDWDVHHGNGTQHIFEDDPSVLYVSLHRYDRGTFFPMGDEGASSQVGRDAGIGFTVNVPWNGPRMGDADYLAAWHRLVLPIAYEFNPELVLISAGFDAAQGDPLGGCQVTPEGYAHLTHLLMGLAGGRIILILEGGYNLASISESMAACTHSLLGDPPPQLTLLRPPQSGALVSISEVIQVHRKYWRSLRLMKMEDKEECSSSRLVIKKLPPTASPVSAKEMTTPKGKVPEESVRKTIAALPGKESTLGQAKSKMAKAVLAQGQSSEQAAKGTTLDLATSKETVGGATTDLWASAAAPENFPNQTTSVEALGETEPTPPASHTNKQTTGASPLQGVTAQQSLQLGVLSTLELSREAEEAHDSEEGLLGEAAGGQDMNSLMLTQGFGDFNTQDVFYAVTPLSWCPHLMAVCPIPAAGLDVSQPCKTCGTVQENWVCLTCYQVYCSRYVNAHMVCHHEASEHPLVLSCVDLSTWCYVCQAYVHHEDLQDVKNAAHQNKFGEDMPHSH

ACHN = assay: Cytotoxicity against human ACHN cells by SRB assay; type: functional; outline: as §1
[11] = Cytotoxicity against human SNB78 cells by SRB assay; type: functional; conditions: SNB-78; outline: as §1
[12] = Cytotoxicity against human MKN1 cells by SRB assay; type: functional; conditions: MKN-1; outline: as §1
[13] = Cytotoxicity against human MKN7 cells by SRB assay; type: functional; conditions: MKN-7; outline: as §1
HCT-15 = assay: Cytotoxicity against human HCT15 cells by SRB assay; type: functional; outline: as §1
[14] = Cytotoxicity against human MKN28 cells by SRB assay; type: functional; conditions: MKN-28; outline: as §1
[15] = Cytotoxicity against human OVCAR5 cells by SRB assay; type: functional; conditions: OVCAR-5; outline: as §1
[16] = Selectivity index, ratio of IC50 for mouse HDAC6 to IC50 for human HDAC1
Outline: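 Ratio of HDAC6 IC50 to HDAC1 IC50. Both enzymes were FLAG-immunopurified from transfected 293T cells: human HDAC1 and mouse HDAC6. Each was assayed on Ac-KGLGK(Ac)-MCA with 100 µM DTT at 37 °C for 30 min, developed with trypsin, and AMC read by fluorescence. IC50s are means of ≥3 curves.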

Sequence of Histone deacetylase 1 (Q13547 whole entry): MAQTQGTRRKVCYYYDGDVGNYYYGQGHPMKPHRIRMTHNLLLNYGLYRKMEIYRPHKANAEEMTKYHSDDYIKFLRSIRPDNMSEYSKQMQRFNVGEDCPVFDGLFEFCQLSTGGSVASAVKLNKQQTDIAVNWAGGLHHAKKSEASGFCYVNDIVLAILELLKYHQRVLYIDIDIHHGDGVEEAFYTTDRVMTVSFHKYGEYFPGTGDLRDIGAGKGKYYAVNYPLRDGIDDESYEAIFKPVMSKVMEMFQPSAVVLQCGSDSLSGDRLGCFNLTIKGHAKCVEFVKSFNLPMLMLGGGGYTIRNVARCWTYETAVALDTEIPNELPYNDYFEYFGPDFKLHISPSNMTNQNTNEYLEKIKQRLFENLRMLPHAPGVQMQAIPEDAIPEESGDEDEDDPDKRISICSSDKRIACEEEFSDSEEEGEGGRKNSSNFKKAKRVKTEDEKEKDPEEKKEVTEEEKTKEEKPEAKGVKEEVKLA

IC50 (Histone deacetylase 1): 337 nM
IC50 [10]: > 10000 nM
Compound: CSCC[C@@H]1NC(=O)C[C@H]2/C=C/CCSSC[C@@H](NC1=O)C(=O)N[C@@H](C(C)C)[C@H](O)CC(=O)O2
GI50 (SF-295): 1600 nM
GI50 (HT-29): 1400 nM
GI50 (MDA-MB-231): 1800 nM
GI50 (SNB-75): 1000 nM
GI50 (SF-539): 1800 nM
GI50 (LOX IMVI): 230 nM
GI50 (HCC 2998): 1700 nM
GI50 (St-4): 3400 nM
GI50 [1]: 1300 nM
GI50 (NCI-H460): 1800 nM
GI50 [2]: 3700 nM
GI50 (U-251): 410 nM
GI50 [3]: 1600 nM
GI50 (NCI-H522): 360 nM
GI50 [4]: 1900 nM
GI50 (SF-268): 960 nM
GI50 (SK-OV-3): 1700 nM
GI50 (MCF7): 1800 nM
GI50 (DU-145): 1500 nM
GI50 (A549): 1400 nM
GI50 (HCT-116): 540 nM
GI50 [5]: 1500 nM
GI50 (PC-3): 1600 nM
GI50 (OVCAR-3): 1800 nM
GI50 [6]: 1300 nM
GI50 (NCI-H23): 1600 nM
GI50 (KM12): 1600 nM
GI50 [7]: 4000 nM
GI50 (NCI-H226): 1700 nM
GI50 [8]: 2300 nM
GI50 (OVCAR-8): 1900 nM
GI50 [9]: 1800 nM
GI50 (ACHN): 4400 nM
GI50 [11]: 1700 nM
GI50 [12]: 1400 nM
GI50 [13]: 2100 nM
GI50 (HCT-15): 15000 nM
GI50 [14]: 1900 nM
GI50 [15]: 1300 nM

Ratio IC50 [16]: 636
Compound: CCC(C)[C@H]1NC(=O)[C@H]2CSSCC/C=C/[C@H](CC(=O)N[C@H](C)C(=O)N2)OC(=O)C[C@@H]1O (some centres not stated)
